Experimental data taken from ChEMBL document CHEMBL3758088, “Synthesis and biological evaluation of enantiomerically pure glyceric acid derivatives as LpxC inhibitors” (Bioorg Med Chem, 2016).
In brackets after ≈: the same amount, converted by molar mass.

What was measured:
Escherichia coli [1] = experiment: Antibacterial activity against Escherichia coli BL21(DE3) incubated for 20 hrs by microdilution assay; type: functional
Outline: (§1)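 Broth microdilution in LB medium with 5% DMSO. Overnight cultures (LB, 37 °C, 200 rpm) were diluted 1:100 in fresh LB. Compounds were added from a twofold DMSO dilution series (5.12 mM to 20 nM stock), giving 256 μM to 1 nM final. Plates were shaken 20 h at 37 °C, 200 rpm. MIC was the lowest concentration with no visible growth.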

Escherichia coli [2] = experiment: Antibacterial activity against Escherichia coli D22 incubated for 20 hrs by microdilution assay; type: functional; details: D22, 20 h; outline: as §1
[3] = molecular target: UDP-3-O-acyl-N-acetylglucosamine deacetylase (Escherichia coli K-12, UniProt P0A725, C63A); experiment: Inhibition of Escherichia coli LpxC C63A mutant using UDP-3-O-[(R)-3-hydroxymyristoyl]-N-acetylglucosamine substrate after 30 mins by fluorescence-bsed microplate assay
Escherichia coli [4] = experiment: Antibacterial activity against Escherichia coli BL21(DE3) incubated overnight by agar disk diffusion clearance assay; type: functional
Outline: (§2)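 Agar disc diffusion. 150 µL of an overnight LB culture (37 °C, 200 rpm) was spread on LB agar. 6 mm filter discs were loaded with 15 µL of 10 mM compound in DMSO, with DMSO and CHIR-090 discs as controls. Plates were incubated overnight at 37 °C and the diameter of the growth-inhibition zone was measured. Values are mean ± SD of three independent experiments.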

Escherichia coli [5] = experiment: Antibacterial activity against Escherichia coli D22 incubated overnight by agar disk diffusion clearance assay; type: functional; outline: as §2

Chain of UDP-3-O-acyl-N-acetylglucosamine deacetylase (P0A725 whole entry C63A, the tested form may be a part): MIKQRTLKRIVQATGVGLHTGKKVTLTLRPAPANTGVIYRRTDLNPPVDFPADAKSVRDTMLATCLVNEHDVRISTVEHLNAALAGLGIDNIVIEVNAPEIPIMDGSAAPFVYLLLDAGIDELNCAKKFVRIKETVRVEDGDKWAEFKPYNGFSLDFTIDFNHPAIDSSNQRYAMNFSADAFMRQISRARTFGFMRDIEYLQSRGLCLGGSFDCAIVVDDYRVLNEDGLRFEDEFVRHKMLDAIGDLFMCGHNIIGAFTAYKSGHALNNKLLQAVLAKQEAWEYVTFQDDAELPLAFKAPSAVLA

Row | Compound | MIC (Escherichia coli [1]) [µM] | MIC (Escherichia coli [2]) [µM] | IC50 [3] [nM] | Ki [3] [nM] | diameter of the inhibition zone (DIZ) (Escherichia coli [4]) [mm] | diameter of the inhibition zone (DIZ) (Escherichia coli [5]) [mm]
1 | C[C@@H](O)[C@H](NC(=O)c1ccc(C#Cc2ccc(CN3CCOCC3)cc2)cc1)C(=O)NO | 1 (≈ 0.437 µg/mL) | 0.032 (≈ 0.014 µg/mL) |  |  |  | 
2 | O=C(NO)[C@H](CO)O[C@H](CO)c1ccc(C#Cc2ccc(CN3CCOCC3)cc2)cc1 | > 256 | 4 (≈ 1.76 µg/mL) | 2600 | 360 |  | 
3 | O=C(COCc1ccc(C#Cc2ccccc2)cc1)NO | 128 (≈ 36 µg/mL) | 4 (≈ 1.13 µg/mL) | > 200000 |  |  | 
4 | O=C(COCc1ccc(C#Cc2ccc(CN3CCOCC3)cc2)cc1)NO | 64 (≈ 24.3 µg/mL) | 1 (≈ 0.38 µg/mL) | 10500 | 1450 |  | 
5 | O=C(CO[C@H](CO)c1ccc(C#Cc2ccccc2)cc1)NO | 256 (≈ 79.7 µg/mL) | 4 (≈ 1.25 µg/mL) | 480 | 66 |  | 
6 | O=C(CO[C@@H](CO)c1ccc(C#Cc2ccccc2)cc1)NO | 256 (≈ 79.7 µg/mL) | 32 (≈ 9.96 µg/mL) | 31600 | 4400 |  | 
7 | O=C(CO[C@H](CO)c1ccc(C#Cc2ccc(CN3CCOCC3)cc2)cc1)NO | 64 (≈ 26.3 µg/mL) | 0.5 (≈ 0.205 µg/mL) | 690 | 95 |  | 
8 | O=C(CO[C@@H](CO)c1ccc(C#Cc2ccc(CN3CCOCC3)cc2)cc1)NO | > 256 | 4 (≈ 1.64 µg/mL) | 198000 | 27300 |  | 
9 | O=C(NO)[C@H](CO)OCc1ccc(C#Cc2ccccc2)cc1 | 128 (≈ 39.9 µg/mL) | 4 (≈ 1.25 µg/mL) | 1960 | 270 | 11.7 | 20.7
10 | O=C(NO)[C@@H](CO)OCc1ccc(C#Cc2ccccc2)cc1 | 256 (≈ 79.7 µg/mL) | 8 (≈ 2.49 µg/mL) | 1870 | 260 | 10.3 | 17
11 | O=C(NO)[C@H](CO)OCc1ccc(C#Cc2ccc(CN3CCOCC3)cc2)cc1 | 64 (≈ 26.3 µg/mL) | 2 (≈ 0.821 µg/mL) | 2820 | 390 | 15.7 | 25.8
12 | O=C(NO)[C@@H](CO)OCc1ccc(C#Cc2ccc(CN3CCOCC3)cc2)cc1 | 128 (≈ 52.5 µg/mL) | 4 (≈ 1.64 µg/mL) | 1660 | 230 | 12.3 | 22
